Active and inactive are the calls of the source. The rule behind the calls is not given here.
Legend:
L6 [1] = assay: (§1) Induction of oxygen consumption rate in rat L6 cells upto 200 uM measured for 90 mins by Seahorse assay relative to BAM15; assay type: functional
[2] = Induction of oxygen consumption rate in rat L6 cells measured for 90 mins by Seahorse assay; assay type: functional, cell-based
[3] = as §1; assay type: functional; conditions: 1.5 h, up to 200 µM
Mus musculus [4] = assay: Effect on fibrosis stage of liver in diet-induced Gubra-Amylin NASH C57BL/6 mouse model of MASH at 200 mg/kg, po for 4 weeks; assay type: functional, organism-based
[5] = Toxicity in C57BL/6 mouse assessed as change in appetite at 30 to 1000 mg/kg, po measured for 24 hrs; assay type: organism-based; conditions: in vivo, dose 30-1000 mg/kg
Outline: (§2)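 Male C57BL/6 mice, 9 weeks old, given vehicle or compound at 30, 100, 300 or 1000 mg/kg by single oral gavage. Monitored 24 h after dosing for core temperature by rectal probe, body weight and food intake. n = 3, mean ± SEM.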

Mus musculus [6] = assay: Anti-obesity activity in diet-induced Gubra-Amylin NASH C57BL/6 mouse model of MASH assessed as decrease in plasma ALT level at 200 mg/kg, po for 4 weeks; assay type: functional, organism-based
Outline: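 GAN-diet male C57BL/6 mice given compound admixed in diet at 200 mg/kg daily for 4 weeks. Terminal EDTA plasma taken by cardiac puncture under isoflurane. ALT activity measured by kit assay, samples diluted 1:8 in ALT assay buffer.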

[7] = Induction of oxygen consumption rate in rat L6 cells assessed as increase in respiration at 10 uM measured for 90 mins in presence of BAM15 by Seahorse assay relative to control; assay type: functional; conditions: 1.5 h
Mus musculus [8] = assay: Effect on calorie intake in diet-induced Gubra-Amylin NASH C57BL/6 mouse model of MASH at 200 mg/kg, po; assay type: functional, organism-based
Outline: (§3)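 Male C57BL/6 mice, GAN diet from 5/6 weeks old for 33 weeks, then single-housed and stratified by baseline body weight and body composition. Fed GAN diet alone or GAN diet admixed with compound at 200 mg/kg for 4 weeks, fresh compound daily. Body weight and food intake measured daily, body composition weekly by EchoMRI, organs weighed at end.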

Mus musculus [9] = assay: Effect on liver mass in diet-induced Gubra-Amylin NASH C57BL/6 mouse model of MASH at 200 mg/kg, po for 4 weeks; assay type: functional, organism-based; outline: as §3
[10] = Toxicity in C57BL/6 mouse assessed as drug tolerance upto 1000 mg/kg, po measured for 24 hrs; assay type: organism-based; conditions: in vivo; outline: as §2
Mus musculus [11] = assay: Anti-obesity activity in diet-induced Gubra-Amylin NASH C57BL/6 mouse model of MASH assessed as decrease in liver triglyceride level at 200 mg/kg, po for 4 weeks; assay type: functional, organism-based
Outline: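 GAN-diet male C57BL/6 mice dosed 200 mg/kg daily in food for 4 weeks. Liver harvested at end, frozen in liquid nitrogen, lipid extracted. Extract heated 10 min at 37 °C, then triglyceride measured by colorimetric assay and normalized to initial grams extracted.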

Mus musculus [12] = assay: Anti-obesity activity in diet-induced Gubra-Amylin NASH C57BL/6 mouse model of MASH assessed as decrease in NAFLD activity score at 200 mg/kg, po for 4 weeks; assay type: functional, organism-based; outline: as §3
[13] = Toxicity in C57BL/6 mouse assessed as change in body temperature at 30 to 1000 mg/kg, po measured for 24 hrs; assay type: organism-based; conditions: in vivo, dose 30-1000 mg/kg; outline: as §2
Mus musculus [14] = assay: Anti-obesity activity in diet-induced Gubra-Amylin NASH C57BL/6 mouse model of MASH assessed as decrease in fat mass at 200 mg/kg, po for 4 weeks by EchoMRI analysis; assay type: functional, organism-based
Outline: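 Male C57BL/6 mice kept on GAN diet for 33 weeks, then fed GAN diet with or without compound admixed at 200 mg/kg daily for 4 weeks. Fat and lean mass measured weekly by EchoMRI.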

L6 [15] = assay: Induction of oxygen consumption rate in rat L6 cells at 10 uM measured for 90 mins in presence of oligomycin by Seahorse assay; assay type: functional, cell-based
Outline: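 L6 myoblasts in unbuffered DMEM with pyruvate and glutamine (pH 7.4) on Seahorse XF. Mitochondrial stress test: oligomycin 1 µM or vehicle injected, then compound at 10 µM, then antimycin A 10 µM plus rotenone 1 µM at set times. n = 3 wells per condition, mean ± SEM.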

Mus musculus [16] = assay: Anti-obesity activity in diet-induced Gubra-Amylin NASH C57BL/6 mouse model of MASH assessed at 200 mg/kg, po for 4 weeks by EchoMRI analysis
[17] = Toxicity in C57BL/6 mouse assessed as change in body weight at 30 to 1000 mg/kg, po measured for 24 hrs; assay type: organism-based; conditions: in vivo, dose 30-1000 mg/kg; outline: as §2

Row | SMILES | EC50 [2] | Activity (L6 [1]) | other results
1 | Oc1c(-c2ccc(-c3ccc(F)cc3)cc2)cnc2nonc12 | Not_active | inactive | 
2 | CC(C)(C)Oc1ccc(Nc2cnc3nonc3c2O)cc1 |  |  | Activity [3]: 20%; EC50 ([2]; read-out: EC50): 6 µM
3 | Oc1c(Nc2ccc(-c3cccc(F)c3F)cc2)cnc2nonc12 | Not_active | inactive | 
4 | Oc1c(Nc2ccc(-c3ccc(F)cc3)cc2)cnc2nonc12 |  |  | Activity [3]: 60%
5 | Oc1c(Nc2ccc(-c3ccccc3F)cc2)cnc2nonc12 | Not_active | inactive | 
6 | CC1(C)c2ccccc2-c2ccc(Nc3cnc4nonc4c3O)cc21 | Not_active | inactive | 
7 | Oc1c(Nc2ccc(-c3cccc(Cl)c3Cl)cc2)cnc2nonc12 | Not_active | inactive | 
8 | Oc1c(Nc2cccc(-c3ccccc3)c2)cnc2nonc12 |  |  | Activity [3]: 20%; EC50 ([2]; read-out: EC50): 6 µM
9 | Oc1c(Nc2ccc(-c3ccc(Cl)cc3)cc2)cnc2nonc12 |  |  | Activity [3]: 57%
10 | Oc1c(Nc2ccccc2-c2ccccc2)cnc2nonc12 | Not_active | inactive | 
11 | CCCCc1ccc(Nc2cnc3nonc3c2O)cc1 |  |  | EC50 ([2]; read-out: EC50): 1 µM
12 | Oc1c(Nc2ccc(-c3cccc(Cl)c3)cc2)cnc2nonc12 |  |  | Activity (Mus musculus [4]): inactive; Activity [5]: Non-toxic; Activity (Mus musculus [6]): Active; Activity [7]: 300%; Activity (Mus musculus [8]): inactive; Activity (Mus musculus [9]): Not active; No Significant Change In Liver Mass Was Observed But Showed Improvements In Fatty Liver Disease Phenotypes; Activity [10]: Non-toxic; Activity (Mus musculus [11]): Active; Activity (Mus musculus [12]): Active; The Occurence Is Due To Decreased Hepatic Steatosis; Activity [13]: Non-toxic; Activity (Mus musculus [14]): Active; Activity Of Drug Indicates Improved Body Composition; Activity (L6 [15]): Active; Action Of Drug Suggests Proton Transport Into Matrix Independent Of Atp Synthase; Activity Of Drug Requires Electron Transport Chain Activity; Activity (Mus musculus [16]): Active; Activity [17]: Non-toxic

Continued, in another order:

Row | EC50 [2] | SMILES | Activity (L6 [1]) | other results
13 | Not_active | CC(=O)c1ccc(Nc2cnc3nonc3c2O)cc1 | inactive | 
14 | Not_active | Oc1c(Nc2ccc(C(F)(F)F)nc2)cnc2nonc12 | inactive | 
15 | Not_active | N#Cc1ccc(Nc2cnc3nonc3c2O)cc1 | inactive | 
16 | Not_active | Oc1c(Nc2ccc(-c3ccc(C(F)(F)F)cc3)cc2)cnc2nonc12 | inactive | 
17 | Not_active | Oc1c(Nc2ccc(-c3cc(F)ccc3F)cc2)cnc2nonc12 | inactive | 
18 | Not_active | Oc1c(Nc2ccc(-c3ccc(F)c(F)c3)cc2)cnc2nonc12 | inactive | 
19 | Not_active | Oc1c(Nc2ccc(F)nc2)cnc2nonc12 | inactive | 

Source: ChEMBL document CHEMBL6092225, “Design, Synthesis, and Biological Evaluation of [1,2,5]Oxadiazolo[3,4-b]pyridin-7-ol as Mitochondrial Uncouplers for the Treatment of Obesity and Metabolic Dysfunction-Associated Steatohepatitis” (J Med Chem, 2024)
